Source: PubChem BioAssay
Rtt109 HAT inh: inhibitors of C. albicans Rtt109/Vps75 HAT, primary screen, biochemical, ThioGlo CoA-SH fluorescence, plate reader; inhibition, % at 34.9 µM; actives 0.16% (n = 330,000); purified Rtt109/Vps75, 4 h; Histone acetyltransferase RTT109 (Candida albicans (strain SC5314 / ATCC MYA-2876)), …;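 active = inhibition of at least 50% in every replicate; inconclusive = best replicate reaches 50% inhibition but some replicates fall short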
Target sequence (Q5AAJ8 whole entry, looked up): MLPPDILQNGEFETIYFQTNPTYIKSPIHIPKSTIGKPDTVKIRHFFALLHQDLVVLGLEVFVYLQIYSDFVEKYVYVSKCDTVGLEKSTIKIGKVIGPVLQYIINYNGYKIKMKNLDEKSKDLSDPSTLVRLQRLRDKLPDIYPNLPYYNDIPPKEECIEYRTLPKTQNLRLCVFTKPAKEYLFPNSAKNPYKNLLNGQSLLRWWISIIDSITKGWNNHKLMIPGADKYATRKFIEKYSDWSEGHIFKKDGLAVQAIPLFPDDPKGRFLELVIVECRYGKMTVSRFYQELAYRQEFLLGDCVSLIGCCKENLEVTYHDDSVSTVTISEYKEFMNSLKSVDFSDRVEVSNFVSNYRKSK
PglD inh: C. jejuni PglD acetyltransferase inhibitors, primary screen, biochemical, DTNB colorimetric, single point; inhibition, % at 12.5 µM; AID 602405, 2012; purified PglD enzyme, DTNB colorimetric CoA detection; actives 0.098% (n = 360,000); UDP-N-acetylbacillosamine N-acetyltransferase PglD (Campylobacter jejuni); in the data active = inhibition above about 16%, passing the limit was not always enough; inconclusive = no clear call, values can overlap the other calls
CSC inhib: cancer stem cell viability inhibitors, primary screen, luminescence; cancer stem cell-like cells viability; inhibition, % at 7.5 µM; actives 1.1% (n = 300,000); in the data active = inhibition above about 75%; inconclusive = no clear call, values can overlap the other calls; tested in HMLE shEcad cells
SKKanGAS inh: S. pyogenes SKKanGAS growth inhibitors in kanamycin, primary screen, streptokinase expression inhibitor project, SKKanGAS strain, BacTiter-Glo luminescence; inhibition, % at 7.5 µM; 6 h; actives 1.3% (n = 300,000);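 active = mean replicate score, as percent of positive control median, at least 50; inconclusive = mean below 50 but one replicate at or above 50; inactive = mean and every replicate below 50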;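 also: strain carries kanamycin resistance gene driven by streptokinase promoter and grows in 40 µg/ml kanamycin; loss of luminescence reflects streptokinase promoter inhibition or plain growth inhibition; 0% = median of DMSO wells and 100% = positive control at its reference dose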
FN deposit inh: inhibitors of fibronectin matrix deposition, primary screen, AH1F cells, Alexa488-fibronectin fluorescence, plate reader; AH1F fibroblasts, overnight; AID 743247, 2014; actives 0.086% (n = 350,000); inhibition, % at 12.6 µM;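 active = mean inhibition across replicates of 30% or more, regardless of how many single replicates reach that level; inconclusive = mean under 30% yet at least half of replicates reach 30%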;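 also: positive control wells lacked labelled fibronectin entirely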
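Material: AH1F fibroblast monolayer depositing Alexa488-labelled fibronectin into matrix / Amount: 10000 AH1F cells per well / Signal: fluorescence 485/525 nm / Medium: DMEM, 2% serum / Compound: single dose, pinned / Incubation: 1 h cell adhesion before compound, then overnight fibronectin incubation / Reagent: Alexa488-FN, 24 nM final / Read-out: inhibition of fibronectin deposition signal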
PfHsp90 yeast 2: growth inhibition of PfHsp90-expressing yeast, primary screen, antimalarial PfHsp90 inhibitor project, S. cerevisiae, BacTiter-Glo luminescence, single point, set 2; BacTiter-Glo ATP, 48 h; yeast lacking PDR1 and PDR3 efflux regulators; inhibition, % at 9.4 µM; actives 0.32% (n = 310,000); AID 504621, 2011;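 active = every replicate shows inhibition above about 80%, whatever the replicate mean, limit read from the data; inconclusive = mean inhibition reaches the set limit but some replicate falls short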;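 also: 0% = DMSO neutral controls and 100% = 20 µM radicicol positive controls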
An asterisk follows results filed as active; ? = inconclusive; nt = no result shown. An excerpt weighted towards active compounds, which were near 1.7% of everything screened.

SMILES	Rtt109 HAT inh	PglD inh	CSC inhib	SKKanGAS inh	FN deposit inh	PfHsp90 yeast 2
COc1ccc(C(=O)NNC(=O)c2ccncc2)cc1	65*	2	-8	-5	nt	-2
Cc1ccc(C(=O)NNC(=S)NC(=O)c2ccc(Cl)cc2Cl)cc1	6	nt	17	98*	nt	-4
COc1cc2ccc(=O)oc2c(O)c1O	126*	0	nt	nt	nt	9
CC(C)=CCc1c(O)cc2c(=O)c3ccc(O)cc3oc2c1O	4	1	83*	16	nt	-22
CC(=O)NC(c1cc(Cl)c2cccnc2c1O)C(C)C (stereo not drawn)	9	1	42	nt	-9	6
COc1ccc(C(=O)c2c(-c3ccc(OC)cc3)oc3ccc(-c4cc(OC)c(OC)c(OC)c4)cc23)cc1	-4	-4	5	3	-2	6
Cc1[nH]n(-c2cccc3ccccc23)c(=O)c1/C=N/NC(=O)c1cccc([N+](=O)[O-])c1	-1	2	10	53*	1	-3
CCN1C(=O)/C(=C\C(=O)c2cccs2)c2cc(Br)ccc21	-7	nt	-4	38	-3	103*
Cc1ccccc1-c1noc(-c2ccc(O)cc2)n1	16	1	96*	12	nt	56
COc1ccc(CNC(=O)N(C)C[C@H]2OCc3ccccc3-c3ccccc3C(=O)N([C@H](C)CO)C[C@H]2C)cc1	nt	nt	nt	nt	7	nt
COc1ccc(S(=O)(=O)Nc2cccc3c2O[C@H](CN(C)Cc2ccncc2)[C@H](C)CN([C@H](C)CO)C3=O)cc1	nt	-3	nt	nt	nt	nt
O=C(NNC(=O)c1ccc([N+](=O)[O-])cc1)c1ccc(Br)cc1	1	-5	-6	4	1	6
Brc1ccc(/C=N/Nc2ccccc2)cc1	3	nt	79*	0	-6	10
O=C(C[C@@H]1CC[C@@H]2[C@H](COC[C@@H](O)CN2Cc2ccc(F)cc2)O1)N1CCc2ccccc2C1	nt	25*	nt	nt	3	nt
Cc1ccc(S(=O)(=O)n2cnc3cc([N+](=O)[O-])ccc32)cc1C	-10	5	6	-9	12	-4
O=c1[nH]c2ccc(Cl)cc2c(-c2ccccc2)c1SC(=S)N1CCOCC1	11	nt	-14	84*	nt	-15
COc1cccc(C(=O)NC(=S)Nc2ccccc2N2CCCCC2)c1	0	1	41	65*	-3	-3
O=C1CCSc2ccc(Cl)cc2N1Cc1ccccc1	-4	-2	-3	-3	nt	-46
CC1Cc2ccccc2N1C(=O)COC(=O)c1ccc(O)cc1 (stereo not drawn)	52*	2	-17	-1	-3	11
CC1(C)N=C(N)N=C(N)N1c1cccc(C#N)c1	-3	nt	nt	nt	nt	25
CC(C)N1C(=O)/C(=C\c2nc3ccccc3c(=O)[nH]2)c2ccccc21	6	0	23	nt	1	98*
CCC(=O)N1CC2(CCN(C(=O)Nc3ccccc3F)CC2)c2c([nH]c3cc(OC)ccc23)[C@@H]1CO	nt	nt	nt	nt	-14	nt
Cc1cccc2sc(NC(=O)C3c4ccccc4Oc4ccccc43)nc12	2	6	126*	30	nt	nt
CCCCS(=O)(=O)/C=C\C1C2C=CC(C2)C1S(=O)(=O)CCCC (stereo not drawn)	3	0	-2	-5	nt	-25
CC1(C)Oc2ccc3ccc(=O)oc3c2/C(=C/NNC(N)=S)C1=O	10	1	4	82*	5	-12
SMILES	Rtt109 HAT inh	PglD inh	CSC inhib	SKKanGAS inh	FN deposit inh	PfHsp90 yeast 2
CN1CCN(S(=O)(=O)c2cccc(C(=O)N(Cc3ccccc3)c3ccccc3)c2)CC1	56*	0	11	-8	nt	14
c1ccc(N2CCCCC2)c(Nc2nc3ccccc3n3cnnc23)c1	-4	0	30	8	10	18
Cc1ccc(S(=O)(=O)Nc2cccc3c2O[C@H](CN(C)Cc2ccncc2)[C@H](C)CN([C@H](C)CO)C3=O)cc1	nt	-1	nt	nt	-8	nt
O=C(Cc1csc(NC(=O)Nc2cccc(Cl)c2)n1)NC1CCCC1	-4	0	-11	31	-1	7
COc1ccc(CNC(=O)C2(c3ccc(Cl)cc3)CC2)cc1	56*	-2	19	-1	0	8
Fc1ccccc1CNc1ccc(Cl)c(Cl)c1	-1	0	3	56*	5	-11
C[C@H](CO)N1C[C@H](C)[C@H](CN(C)C(=O)c2cnccn2)Oc2ncc(-c3cccc(F)c3)cc2C1=O	nt	1	nt	nt	nt	nt
O=C(C[C@H]1C[C@H]2c3cc(NC(=O)NC4CCCC4)ccc3O[C@H]2[C@@H](CO)O1)NC1CCCCC1	nt	2	nt	nt	-4	nt
Cc1noc(C)c1NC(=O)N(C)C[C@@H]1OCCCC[C@H](C)Oc2ccc(NC(=O)NC(C)C)cc2C(=O)N([C@@H](C)CO)C[C@@H]1C	nt	-4	nt	nt	nt	nt
CCC(=O)N(C)C[C@@H]1Oc2cc(/C=C/c3ccccc3)ccc2S(=O)(=O)N([C@@H](C)CO)C[C@@H]1C	nt	-1	nt	nt	-16	nt
Clc1ccc(Sc2oc(/C=N/n3cnnc3)cc2Br)cc1	1	5	-12	nt	4	-30
CCC1(CC)Cc2ccccc2C(=O)N1	1	-6	-4	1	3	10
CC(C)=CCc1c(O)cc(O)c2c(=O)c3c(CC=C(C)C)c(O)ccc3oc12	nt	nt	-5	106*	nt	nt
CCCCCCCCCCOC(=O)Cn1c(COc2cccc(C)c2)[n+](C)c2ccccc21	0	-8	169*	101*	-6	105*
C[C@@H]1CN([C@@H](C)CO)C(=O)c2cc(NC(=O)C3CCCCC3)ccc2O[C@@H](C)CCCCO[C@H]1CN(C)C(=O)C1CCCCC1	nt	0	nt	nt	nt	nt
CCCCCCCCCCOC(=O)Cn1c(COc2ccccc2C)[n+](C)c2ccccc21	-4	-2	106*	83*	nt	?
CCCCOc1ccc(C(C)NC(=O)C2CCCN(S(=O)(=O)CCC)C2)cc1 (stereo not drawn)	-7	-3	3	-2	33*	-30
Cc1ccc(C(=O)NC(=S)NNC(=O)c2ccc([N+](=O)[O-])cc2)cc1	10	1	-6	80*	-2	-12
O=[N+]([O-])c1cccc(/C=C/c2ccc3cccc(O)c3n2)c1	2	7	36	84*	12	-1
O=C(Nc1ccc([N+](=O)[O-])cc1)Nc1ccc(OC(F)F)c(Cl)c1	-7	nt	103*	nt	17	-54
